Source: PubChem BioAssay (several laboratories)
CHO parental Ca: counter-screen for OX1R antagonists: effect in parental CHO cells | parental CHO-K1, ATP-induced calcium, Fluo-8 fluorescence | inhibition, % at 5.6 µM | 330,000 tested, 0.63% active;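 active = inhibition above that plate's mean sample inhibition plus 3 SD, cut at about 26% in these data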;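 note: 0% = ATP-challenged DMSO wells and 100% = DMSO wells without ATP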
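Material: parental CHO cells / Compound: single nominal dose of 5.6 µM per compound / Signal: Fluo-8 fluorescence / Replicates: singlicate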
OX1R antag-1: human HCRTR1 antagonism | O43613 | CHO/OX1R cells, Fluo-8 calcium fluorescence, orexin A | inhibition, % at 5 µM | 330,000 tested, 0.43% active;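 active = inhibition above its plate's threshold, mean inhibition of all tested compounds on the plate plus 3 SD, cut at about 37% in these data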;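 note: 0% = orexin A challenge wells and 100% = SB-334867-A antagonist wells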
TAAR1 antagonist: human TAAR1 antagonism | 360,000 tested, 1.5% active | CHO RD-HGA16 TAAR1, Fluo-8 calcium fluorescence, antagonist | AID 624466 | Q96RJ0 | inhibition, % at 3 µM;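 active = inhibition above a per-plate cutoff, the mean inhibition of test compounds on that plate plus 3 SD, cut at about 49% in these data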;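 note: 0% = DMSO plus EC80 beta-PEA response and 100% = DMSO alone without agonist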
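System: RD-HGA16 CHO cells with stable hTAAR1 and Gα16 | Probe or stimulus: EC80 β-phenethylamine stimulus | Dosing: 3 µM, single point | Times: Dye loading 75 min at 37 °C, then 30 min room temperature | Measured by: Fluo-8 calcium-sensitive fluorescence | Read-out basis: % inhibition of agonist calcium response | Replicates: n of 1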
OX1R antag-2: blocks the human orexin 1 receptor | O43613 | OX1R-expressing cells, FRET antagonist read-out | inhibition, % at 6.6 µM | 330,000 tested, 1.8% active | AID 485270; in the data active = inhibition mostly above about 38%, no sharp cut-off; inactive = mostly below about 40%;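 note: 0% = agonist challenge alone and 100% = reference antagonist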
TAAR1 ag: human TAAR1 agonism | Q96RJ0 | CHO RD-HGA16 TAAR1, Fluo-8 calcium fluorescence; vehicle wells 0%, saturating PEA agonist 100% | activation, % at 3 µM | 360,000 tested, 0.99% active | AID 624467;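 active = activation above the mean activation of all test compounds in the run plus 3 SD, cut at about 38% in these data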
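test system = CHO RD-HGA16 cells carrying human TAAR1 plus Gα16 | schedule = 17-24 h seeding, 75 min 37 °C dye, 30 min RT | compound dosing = 3 µM single concentration | control set = DMSO and PEA EC100 | replicates = n 1 | signal = Fluo-8 fluorescence, 5 s baseline then 140 s kinetic read | measure = percent activation vs PEA EC100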
NTR1 agonist: activates human neurotensin receptor 1 | NTR1-U2OS beta-arrestin-GFP spot imaging, agonist mode | AID 493036 | P30989 | activation, % at 20 µM | 330,000 tested, 0.17% active;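 active = activation at or above 40% of the spot to cytoplasm intensity ratio, with at least 20 cells analyzed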;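 note: 0% = DMSO without peptide and 100% = 100 nM NTR1 peptide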
Target sequence (P30989 whole entry, looked up): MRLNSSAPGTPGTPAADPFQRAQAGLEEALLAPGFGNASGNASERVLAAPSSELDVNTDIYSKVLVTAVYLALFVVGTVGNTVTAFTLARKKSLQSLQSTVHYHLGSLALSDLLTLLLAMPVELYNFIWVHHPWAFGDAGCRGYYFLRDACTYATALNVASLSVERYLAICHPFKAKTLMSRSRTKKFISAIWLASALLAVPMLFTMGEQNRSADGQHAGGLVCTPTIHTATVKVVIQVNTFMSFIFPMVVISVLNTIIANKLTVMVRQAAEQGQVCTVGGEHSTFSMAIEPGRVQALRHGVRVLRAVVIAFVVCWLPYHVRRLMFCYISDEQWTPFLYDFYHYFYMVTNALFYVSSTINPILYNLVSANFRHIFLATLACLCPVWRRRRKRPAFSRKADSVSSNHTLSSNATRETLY
* marks the source's active call; other numbers are inactive results; nt = not tested or not shown. This is a sample that favours compounds with a hit; in the whole collection about 4% have one here.

SMILES	CHO parental Ca	OX1R antag-1	TAAR1 antagonist	OX1R antag-2	TAAR1 ag	NTR1 agonist
Cc1ccccc1OCCOc1cccc(/C=N/NC(=O)Cc2nnc(N)s2)c1	53*	48*	49*	62	14	0
CCC(NC(=O)Nc1nnc(C(F)(F)F)s1)(C(F)(F)F)C(F)(F)F	81*	65*	-5	60*	15	7
CS(=O)(=O)C1=NSC2=NC(=O)/C(=C\c3cccn3-c3ccccc3Cl)C(=N)N21	-14	-24	21	64*	5	2
O=C(COc1ncnc2scc(-c3ccccc3)c12)NC1CCCc2ccccc21 (stereo not given)	-9	8	-9	73*	1	5
COC(=O)c1sc(-c2ccc(C(C)(C)C)cc2)cc1NC(=O)CCC(=O)O	31	31	51*	19	11	3
Cc1ccc(S(=O)(=O)NCCOc2nc(N(C)C)nc(N3CCOCC3)n2)cc1	-23	-1	6	48*	9	-1
CN(CC(=O)NCCc1ccc(S(N)(=O)=O)cc1)S(=O)(=O)c1cccc2nsnc12	9	-19	-13	59*	5	-1
Cc1cccc2sc(N(CCN(C)C)C(=O)C3CCN(S(=O)(=O)c4cccs4)CC3)nc12	-10	-15	41	0	39*	14
CCOCCCNC(=O)c1c(N)n(-c2ccc3c(c2)OCO3)c2nc3ccccc3nc12	-13	-20	34	17	17	4
CCc1nc2c(OCc3ccccc3C)cccn2c1N(C)C(=O)c1ccc(C)cc1	nt	nt	-19	nt	19	nt
Cc1c(O)nc2ccccn2c1=O	-1	6	11	3	1	0
O=C(OCC(=O)N1CCCCCC1)c1ccccc1Br	-14	-10	-8	7	0	0
Oc1c(Br)cc(Br)cc1CNc1cccc2cccnc12	-9	5	-5	29*	4	0
Nc1cc(=O)n(Cc2ccccc2)c(N)c1C(=O)NCc1ccccc1	nt	nt	-2	nt	4	nt
CC[C@H](C)[C@@H](C(=O)NCCCCCCCCCCC(=O)N1CCN(C(=O)OC(C)(C)C)CC1)n1cc(CCCCN=C(NC(=O)OC(C)(C)C)NC(=O)OC(C)(C)C)nn1	-14	-9	nt	27	nt	63*
CC(C)(C)C(=O)c1c(N)[nH]c(C(=O)c2ccccc2)c1-c1ccccc1	nt	nt	-8	nt	9	nt
COc1ccc(-n2nc([N+](=O)[O-])c(=NCCc3ccc(C)cc3)n2O)cc1	-22	-41	-16	34	1	-2
COc1cc2ccccc2cc1C(=O)Nc1ccc(Cc2ccncc2)cc1	38*	45*	41	21	19	18
Cc1noc(C)c1COc1ccc(C(=O)NNC(=O)c2ccccc2O)cc1	1	-24	-2	9	0	2
O=C1Cn2nnc(-c3ccccc3)c2C2c3cc(Br)ccc3CCN12 (stereo not given)	nt	nt	-8	nt	2	nt
COc1ccc(-c2cc(-c3c(O)c(OC)c4occc4c3OC)[nH]n2)cc1OC	-18	62*	5	70*	-2	6
Cc1ccc(C(=O)N/N=c2\oc3ccccc3cc2C(N)=O)cc1	-15	-24	-7	6	6	2
COC(=O)C1=C(C)N(Cc2ccccc2C(F)(F)F)C(=NCc2cccc(C(F)(F)F)c2)NC1c1cccc(Cl)c1 (stereo not given)	nt	nt	-42	nt	4	nt
CCOC(=O)C1CCN(C2=C(NS(=O)(=O)c3ccc(Br)cc3)C(=O)c3ccccc3C2=O)CC1	-33	-41	-2	75*	-3	1
COc1ccc(C(O)c2ncc(-c3cccc(C(F)(F)F)c3)[nH]2)cc1 (stereo not given)	nt	nt	-11	nt	20	nt
SMILES	CHO parental Ca	OX1R antag-1	TAAR1 antagonist	OX1R antag-2	TAAR1 ag	NTR1 agonist
COc1cc(CC(=O)Nc2cccc(S(=O)(=O)N(C)c3ccccc3)c2)cc(OC)c1OC	3	21	26	9	6	-2
CCCNC(=O)/C(C#N)=C1\N=C(NC(=O)c2ccco2)c2ccccc21	-2	-6	-6	47*	1	1
Cc1ccccc1-c1ccc2c(c1)[C@@H]1C[C@H]3[C@@H](CN1CC2)[C@H](C)OC(C1CCCCC1)N3C (stereo not given in full)	nt	nt	-17	nt	2	nt
Cc1cccc(N(C)S(=O)(=O)c2ccc3[nH]cc(C(=O)N4CCOCC4)c(=O)c3c2)c1	-10	-9	-10	9	5	0
CCOC(=O)c1c(CSc2ccc(CC)cc2)oc2ccc(O)c(CN(C)C)c12	67*	36	14	-11	29	14
CC[C@H](C)[C@@H](C(=O)NCCCCCCCCCCC(=O)N1CCN(C(=O)OC(C)(C)C)CC1)n1cc(CCCCCNC(=O)OC(C)(C)C)nn1	43*	32	60*	13	18	1
COc1cc(/C=C(\C#N)c2nc3c(s2)CCCC3)ccc1O	82*	94*	nt	14	nt	-4
O=C(COC(=O)c1ccc(Br)o1)Nc1ccc(Br)cc1	3	-2	9	-3	40*	2
Cc1ccc(C23CC4CC(CC(CN)(C4)C2)C3)cc1	nt	nt	12	nt	10	nt
CCCCNC(=O)C1CCC(CNS(=O)(=O)c2cccc3nsnc23)CC1 (stereo not given)	-11	-8	-23	41	11	-1
CC1(c2ccc3c(c2)OCCO3)NC(=O)N(CC(=O)c2ccc[nH]2)C1=O (stereo not given)	0	-10	5	1	7	0
COC(=O)[C@]12C[C@H](CC(=O)NCC34CC5CC(CC(C5)C3)C4)C(=O)N(CCC3=CCCCC3)C1=C[C@H](COCc1ccccc1)O[C@@H]2C	nt	nt	-27	nt	-1	nt
CC(SCc1ccccc1)C(=O)N/N=C/c1ccc(OCC(=O)NCc2ccco2)cc1 (stereo not given)	-2	24	12	56*	6	0
COCCNC(=O)c1ccc(Cl)c(S(=O)(=O)Nc2cccc(C)c2C)c1	-3	-15	-2	33	1	4
O=C(O)c1ccc(NC(=O)c2cn(-c3ccccc3)nc2-c2ccc(F)cc2)cc1	-8	-6	59*	16	5	0
O=C(NCC1CCN(C(=O)C(=O)c2cc3ccccc3o2)CC1)c1ccc2c(c1)OCCCO2	nt	nt	15	nt	0	nt
COc1ccc(CCNS(=O)(=O)c2cc3c4c(c2)C(C)C(=O)N4CCC3)cc1OC (stereo not given)	-11	-14	7	10	0	0
